PKA-R1A activ: activates the PKA-R1A holoenzyme complex; activation, % at 11.4 µM; AID 504707; 340,000 tested, 0.083% active; P00514+P68181; PKA-R1A dissociation, Cy5-IP20 fluorescence polarization; scaled: DMSO 0%, 113 µM cGMP 100%;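 active means percent activation above the mean of all tested compounds plus 3 SD, cut at about 19% in these data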;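 further: higher means more PKAc released from R1A so a rise in polarization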
SR-BI uptake up: activators of SR-BI mediated HDL lipid uptake; CHO ldlA[mSR-BI] cells, DiI-HDL uptake fluorescence, 3 h; 100 = double the neutral-control signal; activation, % at 12.5 µM; 320,000 tested, 0.096% active;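 active means mean replicate activation of at least 60% and every replicate at or above 60%; inconclusive means mean or all-replicate condition met, but not both; inactive means mean below 60% and not all replicates reaching 60%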;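 further: 0% = median plate neutral-control signal and 100% = twice that signal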
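Test system: SR-BI-overexpressing, LDLR-lacking CHO cells; Also added: labelled HDL, 10 µg/mL; Measured by: bottom-read cell fluorescence after medium removal, ex 550/em 595 nm; Timing: 3 h uptake period with compound, 37 °C; Buffer or medium: F12, 0.5% BSA, 25 mM HEPES; Doses: single compound concentration, delivered by pin transfer.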
PKA-R2B activ: activators of human PKA-R2B complex; P22694+P31323; 340,000 tested, 0.079% active; PKA-R2B holoenzyme dissociation, Cy5-IP20 fluorescence polarization; R2B truncated from residue 108, S112A mutant; 0% DMSO only, 100% 113 µM cGMP; activation, % at 11.4 µM; AID 504700;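 active means activation above a cutoff set at the mean over all compounds plus 3 SD, cut at about 18% in these data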;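 further: higher means more holoenzyme dissociation and a rise in polarization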
Target sequence (P31323 whole entry, looked up, other chains not shown, the tested form may be a part): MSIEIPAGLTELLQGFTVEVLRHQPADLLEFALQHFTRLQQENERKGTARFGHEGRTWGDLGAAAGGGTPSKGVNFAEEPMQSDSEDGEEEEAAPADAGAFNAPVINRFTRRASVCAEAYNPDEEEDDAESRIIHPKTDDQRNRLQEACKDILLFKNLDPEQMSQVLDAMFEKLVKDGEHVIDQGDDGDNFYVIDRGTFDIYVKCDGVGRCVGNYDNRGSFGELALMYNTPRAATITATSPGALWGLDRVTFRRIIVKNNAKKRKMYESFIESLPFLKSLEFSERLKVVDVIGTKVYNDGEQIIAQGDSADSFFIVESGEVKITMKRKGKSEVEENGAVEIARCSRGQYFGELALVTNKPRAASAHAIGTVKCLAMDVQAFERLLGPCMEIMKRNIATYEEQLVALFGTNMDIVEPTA
SR-BI HDL uptake: inhibitors of mouse SR-BI mediated HDL lipid uptake | Q61009 | ldlA[mSR-BI] CHO cells, DiI-HDL uptake fluorescence, 3 h | inhibition, % at 12.5 µM | 320,000 tested, 0.96% active | AID 488896;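 active means mean replicate inhibition of at least 70% and a set share of replicates each scoring 70 or more; inconclusive means meets just one of the two criteria; inactive means fails both criteria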;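 further: 0% = median of neutral control wells and 100% = median of positive control wells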
Vif imaging: HIV Vif inhibition | HEK293T cells, Vif self-association by quenched fluorescence, imaging, 24 h | inhibition, % at 7.49 µM | 340,000 tested, 0.35% active | AID 602346; in the data active means inhibition above about 50%, passing the limit was not always enough; inconclusive means no clear call, values can overlap the other calls; inactive means below about 31%
R1A FP artifact: FP assay interference, PKA-R1A counter-screen. shares compounds with PKA-R1A activ. Cy5-IP20 peptide alone, fluorescence polarization artifact counterscreen. activation, % at 11.4 µM. 280 tested, 7% active. AID 504799;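 active means mean activation over triplicate runs exceeds the adjusted cutoff derived for the parent primary screen, cut at about 19% in these data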;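 further: no PKA protein present so any polarization rise reflects compound interference; 0% = tracer peptide mix alone and 100% = mix with added PKA catalytic subunit; higher means stronger polarization artifact and likely false positive in parent screen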
PKA-R1A act conf: PKA-R1A complex activation, confirmation. shares compounds with PKA-R1A activ. Cy5-IP20 fluorescence polarization, PKA-R1A holoenzyme dissociation. activation, % at 11.4 µM. 280 tested, 9% active. AID 504800;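 active means mean activation over replicate wells exceeds the adjusted hit threshold taken from the earlier primary screen, cut at about 20% in these data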;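 further: 0% = holoenzyme mix with DMSO only and 100% = cGMP-activated control wells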
Active calls of the source: *; ? = inconclusive; . = no result shown. Shown are actives, neighbours in structure and some others; about 1.4% of the full set was active somewhere.

SMILES | PKA-R1A activ | SR-BI uptake up | PKA-R2B activ | SR-BI HDL uptake | Vif imaging | R1A FP artifact | PKA-R1A act conf
O=C(Nc1c(-c2ccccc2)[nH][nH]c1=O)c1ccc(Br)cc1 | . | . | . | . | 2.2 | . | .
O=C(O)C1CCCN1S(=O)(=O)c1cccc2nsnc12 (centres undefined) | -7.9 | 18.1 | -5.1 | -18.1 | -1.1 | . | .
O=C(NCCC(=O)N1CCN(c2ccccn2)CC1)c1ccc([N+](=O)[O-])cc1 | 0.1 | 2.1 | 0.5 | -2.1 | 1.0 | . | .
CC(=O)c1ccc(NC(=O)CSc2nc3nc(C)cc(C)n3n2)cc1 | 18.6* | 3.1 | 1.5 | -3.1 | -0.4 | 0.1 | 0.9
O=C(Nc1ccccc1)Nc1cc([N+](=O)[O-])ccc1F | -2.6 | 14.2 | -6.2 | -14.2 | -9.3 | . | .
COc1ccc(N(CC(=O)NCCSc2ccccn2)S(=O)(=O)c2ccccc2)cc1OC | 20.7* | -11.6 | 4.8 | 11.6 | -1.0 | 1.2 | 0.8
O=C(NCc1ccco1)C1CC2CCC1C2 (centres undefined) | 19.7* | 5.6 | 2.3 | -5.6 | -1.5 | 0.5 | -1.3
Cc1ccc(S(=O)(=O)N/N=C/c2cc(Br)c(C)o2)cc1 | 7.9 | 26.8 | -9.9 | -26.8 | -4.5 | . | .
Cc1ccc(S(=O)(=O)NN=Cc2ccco2)cc1 | 21.9* | . | 0.8 | . | 6.1 | 2.5 | 1.6
Cc1cc(/C=N\NC(=O)COc2cccc3cccnc23)c(C)n1-c1ccc(Br)cc1 | -9.3 | -21.1 | -3.4 | 21.1 | -2.4 | . | .
O=C(COC(=O)C1CC(=O)N(Cc2ccco2)C1)Nc1ccc(F)cc1F (centres undefined) | 20.4* | 9.0 | -7.8 | -9.0 | -6.1 | -3.7 | -0.8
CCOC(=O)N1CCc2c(sc3ncn(C)c(=O)c23)C1 | 19.1* | 25.5 | -0.2 | -25.5 | 3.6 | -3.9 | 0.1
CCc1ccc(NC(=O)CSc2nnc(-c3ccccn3)n2C)cc1 | 19.1* | 31.7 | 2.1 | -31.7 | . | 6.3 | 4.1
CCC(=O)N1CCC1(C)C(=O)NS(=O)(=O)c1cccc(C#N)c1 (centres undefined) | . | . | . | . | 9.5 | . | .
CCSc1nc2c(c(=O)[nH]1)C(c1cccnc1)C(C(=O)OC)=C(C)N2 (centres undefined) | 20.2* | 23.2 | 3.2 | -23.2 | -1.8 | 1.8 | -1.7
O=C(NCc1ccc2c(c1)OCO2)c1ccc2c(c1)S(=O)(=O)c1ccccc1C2=O | 21.8* | 3.3 | -6.8 | -3.3 | 0.9 | -1.9 | -1.8
Cc1ccc(S(=O)(=O)n2cnc(C)c2)cc1 | 19.9* | 6.4 | 3.8 | -6.4 | 26.7 | 3.0 | 2.8
CCOC(=O)N1CCN(S(=O)(=O)c2ccc(C(=O)NNc3nc4c(C)cc(C)cc4s3)cc2)CC1 | . | . | . | . | 4.4 | . | .
Cc1nnc(SCC(=O)NCC(=O)Nc2ccc(F)c(F)c2F)n1Cc1ccccc1 | 3.1 | 14.6 | 1.6 | -14.6 | -3.6 | . | .
COc1ccc(-c2cc(C(=O)Nc3c(C)n(C)n(-c4ccccc4)c3=O)c3ccccc3n2)cc1 | 0.4 | . | 13.2 | . | 4.3 | . | .
CC(C)Cc1nc(N2CCC(C(N)=O)CC2)c2nnn(Cc3ccccc3)c2n1 | 0.5 | 8.8 | 5.8 | -8.8 | -3.7 | . | .
O=C(CSc1ccc(-c2ccncc2)nn1)N1CCCCC1 | 18.8* | -7.0 | -6.2 | 7.0 | 13.5 | -0.2 | 7.9
CCC(=O)Nc1ccc(C(=O)NNC(=O)COc2cccc(C)c2)cc1 | 20.5* | -22.9 | 3.9 | 22.9 | -1.0 | 1.9 | -2.5
O=C(NNC1=C(C(=O)C(F)(F)F)CCC1)c1ccccc1Cl | -0.4 | -14.2 | -19.7 | 14.2 | -6.4 | . | .
Cc1cc(C)c2c(CC(=O)NNC(=O)c3ccccc3)coc2c1 | 26.8* | -2.6 | 1.9 | 2.6 | -3.7 | 6.3 | 3.1
SMILES | PKA-R1A activ | SR-BI uptake up | PKA-R2B activ | SR-BI HDL uptake | Vif imaging | R1A FP artifact | PKA-R1A act conf
CCC(=O)N1CCCC1(C)C(=O)Nc1ccc2scnc2c1 (centres undefined) | . | . | . | . | 4.1 | . | .
CCOc1ccc(NC(=O)CN(C)C(=O)CCNC(=O)c2ccco2)cc1OCC | 18.7* | -9.5 | 11.6 | 9.5 | 0.4 | 0.2 | 0.8
C[C@H]1CN([C@@H](C)CO)C(=O)CCCn2cc(nn2)CO[C@@H]1CN(C)S(=O)(=O)c1ccc(Oc2ccccc2)nc1 | -4.6 | . | -7.7 | . | . | . | .
Cc1cc(F)ccc1-c1cc(C(=O)NC(C)C)[nH]n1 | . | . | . | . | 13.4 | . | .
Cc1ccc(N2C(=O)NC(NS(=O)(=O)c3ccccc3)(C(F)(F)F)C2=O)cc1C (centres undefined) | -9.3 | -1.4 | 13.0 | 1.4 | -8.6 | . | .
COc1c(/C=N/Nc2ccc([N+](=O)[O-])cc2[N+](=O)[O-])c(C)nn1-c1ccccc1 | -0.9 | -64.4 | -0.1 | 64.4 | 14.7 | . | .
Cc1cccn2c(CN[C@@H]3CCCC[C@H]3c3ccccc3)c(C(=O)N3CCOCC3)nc12 | 19.0* | 57.0 | 3.9 | -57.0 | 11.1 | 7.3 | 4.3
CC(=O)Nc1ccc(S(=O)(=O)N2CCc3cc4c(cc3C2C)OCCCO4)cc1 (centres undefined) | 21.3* | -10.7 | 12.9 | 10.7 | -4.0 | 1.8 | -0.4
CCc1cc(C(=O)OC)c(NC(=O)CC2NCCNC2=O)s1 (centres undefined) | 24.6* | -5.6 | 7.2 | 5.6 | -8.7 | 5.2 | 3.0
C/C(=N\NC(=O)c1c(Cl)c(C)nn1C)c1ccc(NC(=O)C2CCC2)cc1 | -7.8 | -31.0 | -10.9 | 31.0 | 25.1 | . | .
O=C(NNC(=S)Nc1cccc(Cl)c1)c1ccccc1 | 19.6* | 26.4 | 9.6 | -26.4 | -4.1 | 5.7 | 8.7
Nc1nnc(SCC(=O)Nc2sc3c(c2C(=O)c2ccccc2)CCCC3)s1 | -3.7 | -51.5 | -10.0 | 51.5 | . | . | .
CC1CC(N(C(=O)c2ccco2)c2ccccc2)c2ccccc2N1C(=O)c1ccco1 (centres undefined) | 18.6* | 9.9 | -0.1 | -9.9 | -3.3 | 0.1 | 2.4
O=C(Nc1ccccc1)Nc1nc(-c2ccc(Cl)cc2)cs1 | 2.8 | -38.4 | -1.5 | 38.4 | -1.1 | . | .
COc1cc2nc(NC(=O)c3ccc(F)cc3Cl)sc(=O)c2cc1OC | -8.2 | -41.7 | 5.1 | 41.7 | -5.7 | . | .
COc1ccccc1Oc1coc2cc(OCC(N)=O)ccc2c1=O | 19.2* | 22.0 | -3.6 | -22.0 | 59.5* | 0.7 | 3.8
COc1ccc(CN(C)CC(=O)NC(=O)NCc2ccccc2)cc1OC | 20.9* | -5.5 | -5.1 | 5.5 | 4.2 | -0.6 | -0.9
Cc1ccc2ccccc2c1C(O)c1ncc(-c2ccc(Cl)cc2)[nH]1 (centres undefined) | . | . | . | . | -5.5 | . | .
COc1cccc(NC(=O)CN(C)C(=O)CCNS(=O)(=O)c2ccc(C)cc2)c1 | 19.3* | -1.3 | 10.8 | 1.3 | -2.8 | 2.9 | 1.8

Bioassay records (PubChem)
